{
  "source": "ChEMBL document CHEMBL1687714",
  "about": "“Genetic analysis of fenhexamid-resistant field isolates of the phytopathogenic fungus Botrytis cinerea” (Antimicrob Agents Chemother, 2008)",
  "key": {"Botrytis cinerea [1]": {"tested_on": "Botrytis cinerea", "assay": "Antifungal activity against highly fenhexamid-resistant Botrytis cinerea 440a assessed as inhibition of mycelium growth measured over 5 days", "format": "functional, organism-based", "settings": "120 h"}, "Botrytis cinerea [2]": {"tested_on": "Botrytis cinerea", "assay": "Antifungal activity against moderately to slightly fenhexamid-resistant Botrytis cinerea 202 assessed as inhibition of germ tube elongation after 24 hrs", "format": "functional, organism-based", "settings": "Botrytis cinerea, 202, 24 h"}, "Botrytis cinerea [3]": {"tested_on": "Botrytis cinerea", "assay": "Antifungal activity against moderately to slightly fenhexamid-resistant Botrytis cinerea 286 assessed as inhibition of mycelium growth measured over 5 days", "format": "functional, organism-based", "settings": "Botrytis cinerea, 286, 120 h"}, "Botrytis cinerea [4]": {"tested_on": "Botrytis cinerea", "assay": "Antifungal activity against Botrytis cinerea B05.10 harboring TELerg F412S mutant assessed as appearance of mycelium growth up to 20 ug/ml", "format": "functional", "procedure,_shortened": "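B05.10 transformants carrying the erg27 allele on the pFTELerg plasmid were grown on rich medium with hygromycin B until conidiation. Spores were spread on YSS (synthetic complete) medium with 50 µg ml–1 hygromycin B and fenhexamid at 1 to 20 µg ml–1. After 7 days at 21°C, spores developing mycelium were scored under the microscope.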"}, "Botrytis cinerea [5]": {"tested_on": "Botrytis cinerea", "assay": "Antifungal activity against Botrytis cinerea 223b expressing erg27 HydR3+ alleles assessed as appearance of dense mycelium up to 20 ug/ml", "format": "functional, organism-based", "procedure,_shortened": "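Spores of parental strains were spread on YSS (synthetic complete) medium containing fenhexamid at several concentrations, without hygromycin B. Growth was scored after 7 days at 21°C.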"}, "Botrytis cinerea [6]": {"tested_on": "Botrytis cinerea", "assay": "Antifungal activity against Botrytis cinerea 286 harboring TELerg S336C mutant at 1 ug/ml relative to wild-type", "format": "functional, organism-based", "procedure,_shortened": "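In the dominance test, the recipient strains 453b and 286 were transformed with different erg27 alleles. Spores of the transformants were grown on YSS medium containing fenhexamid at different concentrations and 50 µg ml–1 hygromycin B. Parental strains were grown without hygromycin. Growth was scored after 7 days at 21°C.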"}, "Botrytis cinerea [7]": {"tested_on": "Botrytis cinerea", "assay": "Antifungal activity against highly fenhexamid-resistant Botrytis cinerea 05-PV Reims assessed as inhibition of germ tube elongation after 24 hrs", "format": "functional, organism-based"}, "Botrytis cinerea [8]": {"tested_on": "Botrytis cinerea", "assay": "Antifungal activity against highly fenhexamid-resistant Botrytis cinerea 05-PV Reims assessed as inhibition of mycelium growth measured over 5 days", "format": "functional, organism-based", "settings": "120 h"}, "Botrytis cinerea [9]": {"tested_on": "Botrytis cinerea", "assay": "Antifungal activity against highly fenhexamid-resistant Botrytis cinerea 379b assessed as inhibition of germ tube elongation after 24 hrs", "format": "functional, organism-based"}},
  "note": "Calls of active or inactive are those of the source. The rule behind the calls is not given here.",
  "data": [
    {"smiles": "CC1(C(=O)Nc2ccc(O)c(Cl)c2Cl)CCCCC1", "note": "[FENHEXAMID]", "values": [
      {"measurement": "EC50", "setting": "Botrytis cinerea [1]", "value": "> 10", "unit": "µg/mL"},
      {"measurement": "EC50", "setting": "Botrytis cinerea [2]", "value": 2, "unit": "µg/mL"},
      {"measurement": "EC50", "setting": "Botrytis cinerea [3]", "value": 1.5, "unit": "µg/mL"},
      {"measurement": "Activity", "setting": "Botrytis cinerea [4]", "value": 10, "unit": "%"},
      {"measurement": "Activity", "setting": "Botrytis cinerea [5]", "value": "inactive"},
      {"measurement": "Activity", "setting": "Botrytis cinerea [6]", "value": "inactive"},
      {"measurement": "EC50", "setting": "Botrytis cinerea [7]", "value": "> 10", "unit": "µg/mL"},
      {"measurement": "EC50", "setting": "Botrytis cinerea [8]", "value": "> 10", "unit": "µg/mL"},
      {"measurement": "EC50", "setting": "Botrytis cinerea [9]", "value": "> 10", "unit": "µg/mL"}
    ]}
  ]
}
